HUVEC prolif 384 = blocks proliferation of human endothelial cells | 1.1% of 86,000 active | viability, % at 10 µM (by protocol) | HUVEC proliferation, CellTiter-Glo luminescence, 72 h; stronger effect = lower value;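 active = viability at or below 30%; inactive = viability above 30%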;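 also: 100% = median luminescence of DMSO-only cell control wells on each plate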
HCT116 PTEN-null = suppresses growth of cells with PTEN deletion. 1.2% of 140,000 active. viability, % at 10 µM. AID 827. HCT116 PTEN-null viability, CellTiter-Glo, 60 h; stronger effect = lower value;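 active = viability at or below a set limit, 4 SD under the median of all tested compounds, cut at about 3.7% in these data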;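 also: PTEN knockout HCT116 line with beta catenin targeted HCT116 as companion control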
Lung fibro prol = blocks proliferation of human lung fibroblasts | LL 47 human lung fibroblast viability, ATP luminescence; stronger effect = lower value | 1.1% of 85,000 active | viability, % at 10 µM;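 active = viability at or below 50% in the single dose screen; inactive = viability above 50%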;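 also: compound exposure lasted 72 h before the ATP readout; 100% = median luminescence of untreated cell-only wells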
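Test system: LL 47 human lung fibroblasts / Incubation: 72 h compound exposure at 37 °C after overnight plating / Technique: luminescent ATP detection, CellTiter-Glo / Compound dosing: 0.1% DMSO in all compound wells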
H69AR inhibit = growth inhibitors of human H69AR lung tumor cells; H69AR lung tumor viability, ATP luminescence, 72 h; stronger effect = lower value; viability, % at 10 µM; 6% of 85,000 active; AID 598;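 active = viability at or below 40%; inactive = viability above 40%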;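 also: multidrug resistant small cell line overexpressing MRP-1 efflux transporter; 100% = mean luminescence of untreated control wells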
HCT116 bCat-KO = beta-catenin-lacking colon tumor cell growth suppression | 1.5% of 140,000 active | HCT116 beta-catenin knockout viability, CellTiter-Glo, 60 h; stronger effect = lower value | viability, % at 10 µM;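 active = viability at or under a set limit, the compound median less 4 SD, cut at about 6% in these data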;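 also: 0% = Hyamine 1622 control at 20 µM and 100% = untreated cell control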
An asterisk follows results filed as active. The sample as a whole holds a higher share of hits than the screen did.

O=C1CCCC2=C1C1c3ccccc3C(=O)N1c1ccc(C(=O)c3ccccc3)cc1N2 (stereo not drawn) was read as HUVEC prolif 384 49.5, HCT116 PTEN-null 28.9, Lung fibro prol 106.6, H69AR inhibit 20.8* and HCT116 bCat-KO 39.7.
Screening COc1cc(-c2nnc(COc3ccc4cc(Br)ccc4c3)o2)cc(OC)c1OC returned HUVEC prolif 384 45.9, HCT116 PTEN-null 72.0, H69AR inhibit 23.8* and HCT116 bCat-KO 61.0.
Screening COc1ccc(-c2cnnc(N/N=C/c3ccc(O)c(OC)c3)n2)cc1 returned HCT116 PTEN-null 34.0 and HCT116 bCat-KO 34.1.
`COc1ccc(-c2c(C)nn(-c3ccccc3)c2N)cc1OC` gave HUVEC prolif 384 92.8, HCT116 PTEN-null 88.0, Lung fibro prol 100.1, H69AR inhibit 92.4 and HCT116 bCat-KO 94.7.
Screening COc1ccccc1N1CCN(C(=O)c2oc3ccccc3c2C)CC1 returned HUVEC prolif 384 58.4, Lung fibro prol 87.4 and H69AR inhibit 17.5*.
`O=c1cc(Nc2ccc3c(c2)OCO3)[nH]c(=O)n1-c1ccc(Br)cc1` gave HUVEC prolif 384 75.6, HCT116 PTEN-null 97.2, Lung fibro prol 97.1, H69AR inhibit 35.4* and HCT116 bCat-KO 82.4.
`O=C(/C=C/c1ccc(Br)cc1)c1ccc(NC(=O)c2ccco2)cc1` gave HCT116 PTEN-null 2.1* and HCT116 bCat-KO 1.8*.
For COc1ccc(CCn2c(SCC(=O)Nc3cc(C)on3)nc3ccsc3c2=O)cc1OC the results were HUVEC prolif 384 100.1, HCT116 PTEN-null 71.4, Lung fibro prol 78.9, H69AR inhibit 68.6 and HCT116 bCat-KO 70.6.
For CC(=O)Nc1cccc(C(=O)/C=C/c2ccc(N(C)C)cc2)c1 the results were HCT116 PTEN-null 58.4 and HCT116 bCat-KO 56.1.
For COCCCNC(=O)c1c(N)n(-c2ccc3c(c2)OCO3)c2nc3ccccc3nc12 the results were HUVEC prolif 384 69.6, HCT116 PTEN-null 37.0, Lung fibro prol 74.7, H69AR inhibit 27.6* and HCT116 bCat-KO 72.2.
O=[N+]([O-])c1cc(/C=N/Nc2nc3ccccc3[nH]2)c(O)cc1O was read as HCT116 PTEN-null 6.1 and HCT116 bCat-KO 5.2*.
`Cc1cc(NC(=O)C2CC(=O)N(c3ccccc3)C2)no1` (stereo not drawn) gave HCT116 PTEN-null 103.1 and HCT116 bCat-KO 92.5.
For Cc1ccc(C)c(N2CCN(C(=O)c3ccc(Cn4c(=O)[nH]c5ccccc5c4=O)cc3)CC2)c1 the results were HUVEC prolif 384 37.4, HCT116 PTEN-null 9.6, Lung fibro prol 93.2, H69AR inhibit 7.5* and HCT116 bCat-KO 7.8.
`Oc1c(C(c2ccco2)N2CCN(C(c3ccccc3)c3ccccc3)CC2)sc2ncnn12` (stereo not drawn) gave HUVEC prolif 384 87.6, HCT116 PTEN-null 47.2, Lung fibro prol 93.9, H69AR inhibit 33.3* and HCT116 bCat-KO 50.9.
Screening CCOC(=O)c1sc(=NC(=O)c2ccc(S(=O)(=O)N3CCOCC3)cc2)n(C)c1C returned HUVEC prolif 384 94.3, Lung fibro prol 102.6 and H69AR inhibit 83.9.
`CCOc1cccc(CNc2ccc(O)cc2)c1OCc1ccc(Cl)cc1` gave HCT116 PTEN-null 1.9* and HCT116 bCat-KO 0.8*.
`CCc1ccc2[nH]c(=O)c(C(c3nnnn3CC3CCCO3)N3CCCc4ccccc43)cc2c1` (stereo not drawn) gave HUVEC prolif 384 89.2, HCT116 PTEN-null 84.4, Lung fibro prol 95.4, H69AR inhibit 20.2* and HCT116 bCat-KO 87.2.
`COc1ccc(Br)cc1CN(C)CC(=O)Nc1c(Cl)cccc1Cl` gave HCT116 PTEN-null 74.0 and HCT116 bCat-KO 74.3.
For N#Cc1nc(COc2ccc(-c3ccccc3)cc2)oc1NCCCN1CCOCC1 the results were HUVEC prolif 384 6.3*, HCT116 PTEN-null 33.4, Lung fibro prol 103.0, H69AR inhibit 48.7 and HCT116 bCat-KO 25.2.
`Cc1cc(NC(=O)CSc2nc(C(C)C)nc3ccccc23)no1` gave HUVEC prolif 384 73.4, HCT116 PTEN-null 27.5, Lung fibro prol 75.2, H69AR inhibit 14.2* and HCT116 bCat-KO 26.3.
Screening O=C1c2ccccc2C(=O)N1CCCN1CCN(CCCN2C(=O)c3ccccc3C2=O)CC1 returned HUVEC prolif 384 109.3, Lung fibro prol 105.8 and H69AR inhibit 91.2.
`O=C(NC1=NCCS1)c1cccc(S(=O)(=O)N2CCCCC2)c1` gave HUVEC prolif 384 87.2, Lung fibro prol 99.9 and H69AR inhibit 83.7.
`COc1ccccc1CNC(=O)C1CC(c2ccccc2[N+](=O)[O-])=NO1` (stereo not drawn) gave HCT116 PTEN-null 91.4 and HCT116 bCat-KO 88.4.
For N#Cc1c(NCCCO)nc(NCc2ccccc2)c2c1CCN(Cc1ccccc1)C2 the results were HUVEC prolif 384 70.2, HCT116 PTEN-null 59.9, Lung fibro prol 85.8, H69AR inhibit 42.6 and HCT116 bCat-KO 72.7.
COc1ccc2nc(NC(=O)c3cccc(OCc4c(C)noc4C)c3)sc2c1 was read as HUVEC prolif 384 48.6, HCT116 PTEN-null 15.7, Lung fibro prol 58.9, H69AR inhibit 21.2* and HCT116 bCat-KO 15.1.
Screening COc1ccc2[nH]c(=O)c(CN(Cc3cccs3)S(=O)(=O)c3c(C)ccc4nsnc34)cc2c1 returned HUVEC prolif 384 64.6, HCT116 PTEN-null 15.5, Lung fibro prol 68.7, H69AR inhibit 2.7* and HCT116 bCat-KO 24.6.
`COc1ccc(C(=O)CCN2CCCCCC2)cc1` gave HCT116 PTEN-null 1.3* and HCT116 bCat-KO 1.2*.
For CCOc1cc(/C=N/O)ccc1OCc1ccc(F)cc1 the results were HCT116 PTEN-null 93.3 and HCT116 bCat-KO 96.4.
COc1ccc2c(c1)CCc1c(C(=O)N3CCOCC3)noc1-2 was read as HUVEC prolif 384 99.7, HCT116 PTEN-null 81.1, Lung fibro prol 102.6, H69AR inhibit 87.4 and HCT116 bCat-KO 80.3.
For CCOc1ccc2cc(/C=C/C(=O)c3ccco3)c(Cl)nc2c1 the results were HUVEC prolif 384 76.5, HCT116 PTEN-null 7.2, Lung fibro prol 97.4, H69AR inhibit 2.4* and HCT116 bCat-KO 7.8.
Screening CC(O)C(C(=O)OCc1ccc([N+](=O)[O-])cc1)N1C(=O)c2ccccc2C1=O (stereo not drawn) returned HCT116 PTEN-null 93.6 and HCT116 bCat-KO 83.9.
For COc1ccc(-n2nc(C(=O)Nc3ccc(OC)c(OC)c3)c3c4ccccc4n(C)c3c2=O)cc1 the results were HUVEC prolif 384 30.1, HCT116 PTEN-null 3.5*, Lung fibro prol 77.0, H69AR inhibit 9.2* and HCT116 bCat-KO 3.7*.
Screening CCN(CC)C(=S)SSC(=S)N(CC)CC returned HCT116 PTEN-null 0.9* and HCT116 bCat-KO 1.1*.
